As a reminder, the IC50 is the concentration needed to halve the response being measured. By inhibition is commonly meant how much of the control response was suppressed.

The source made the active and inactive calls. The rule behind the calls is not given here.

In one assay the test system is HCT-116. Kind of assay: Cytotoxicity against human HCT-116 cells assessed as reduction in cell viability measured after 72 hrs by MTT assay. The class given is functional, cell-based. The note with it: HCT-116, 72 h. (In general: Tetrazolium dyes change colour on reduction, which living cells bring about.)
A further assay has as its system MCF7. Kind of assay: Cytotoxicity against human MCF7 cells assessed as reduction in cell viability measured after 72 hrs by MTT assay. The note with it: MCF7, 72 h. The class given is functional, cell-based.
For assay [1], the system named is Jurkat. Kind of assay: Cytotoxicity against human Jurkat cells assessed as reduction in cell viability measured after 72 hrs by MTT assay. The class given is functional, cell-based.
Assay [2] has as its system NAMALVA. Kind of assay: Cytotoxicity against human NAMALVA cells assessed as reduction in cell viability measured after 72 hrs by MTT assay. The class given is functional, cell-based.
Assay [3] deals with T1, Histone deacetylase (Homo sapiens) (UniProt Q13547+O15379+Q9UBN7+Q92769+Q9UQL6+Q8WUI4+Q9BY41+Q96DB2+P56524+Q9UKV0+Q969S8). Kind of assay: Inhibition of HDAC in human HeLa cell nuclear extracts at 100 uM relative to control. The note with it: Nucleus. The class given is subcellular. The method in brief: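 Total HDAC activity measured with HeLa nuclear extract as enzyme source; single dose of 100 µM run in duplicate.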

The target in the next assay is Histone deacetylase 1 (Homo sapiens, UniProt Q13547). Kind of assay: Inhibition of recombinant human full-length C-terminal FLAG/His-tagged HDAC1 (1 to 482 residues) expressed in baculovirus infected Sf9 insect cells using RHKK(Ac)AMC as substrate preincubated for 5 to 10 mins followed by substrate addition and measured after 2 hrs by fluorescence assay.
Histone deacetylase 1, sequence (Q13547 whole entry, the tested form may be a part): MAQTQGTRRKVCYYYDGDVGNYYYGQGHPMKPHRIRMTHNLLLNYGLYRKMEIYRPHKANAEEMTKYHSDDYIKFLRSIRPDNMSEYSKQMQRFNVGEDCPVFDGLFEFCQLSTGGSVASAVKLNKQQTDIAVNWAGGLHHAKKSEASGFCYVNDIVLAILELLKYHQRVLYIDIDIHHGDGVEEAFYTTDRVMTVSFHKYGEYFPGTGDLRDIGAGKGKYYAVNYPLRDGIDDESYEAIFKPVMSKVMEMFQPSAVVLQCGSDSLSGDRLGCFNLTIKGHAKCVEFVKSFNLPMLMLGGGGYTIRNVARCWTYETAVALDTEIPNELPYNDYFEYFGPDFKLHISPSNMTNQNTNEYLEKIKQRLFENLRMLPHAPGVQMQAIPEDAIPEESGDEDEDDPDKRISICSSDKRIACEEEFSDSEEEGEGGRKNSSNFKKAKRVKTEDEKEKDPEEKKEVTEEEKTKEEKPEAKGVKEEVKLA
Assay [4] addresses T2, Protein deacetylase HDAC6 (Homo sapiens, UniProt Q9UBN7).
T2 sequence (Q9UBN7 whole entry): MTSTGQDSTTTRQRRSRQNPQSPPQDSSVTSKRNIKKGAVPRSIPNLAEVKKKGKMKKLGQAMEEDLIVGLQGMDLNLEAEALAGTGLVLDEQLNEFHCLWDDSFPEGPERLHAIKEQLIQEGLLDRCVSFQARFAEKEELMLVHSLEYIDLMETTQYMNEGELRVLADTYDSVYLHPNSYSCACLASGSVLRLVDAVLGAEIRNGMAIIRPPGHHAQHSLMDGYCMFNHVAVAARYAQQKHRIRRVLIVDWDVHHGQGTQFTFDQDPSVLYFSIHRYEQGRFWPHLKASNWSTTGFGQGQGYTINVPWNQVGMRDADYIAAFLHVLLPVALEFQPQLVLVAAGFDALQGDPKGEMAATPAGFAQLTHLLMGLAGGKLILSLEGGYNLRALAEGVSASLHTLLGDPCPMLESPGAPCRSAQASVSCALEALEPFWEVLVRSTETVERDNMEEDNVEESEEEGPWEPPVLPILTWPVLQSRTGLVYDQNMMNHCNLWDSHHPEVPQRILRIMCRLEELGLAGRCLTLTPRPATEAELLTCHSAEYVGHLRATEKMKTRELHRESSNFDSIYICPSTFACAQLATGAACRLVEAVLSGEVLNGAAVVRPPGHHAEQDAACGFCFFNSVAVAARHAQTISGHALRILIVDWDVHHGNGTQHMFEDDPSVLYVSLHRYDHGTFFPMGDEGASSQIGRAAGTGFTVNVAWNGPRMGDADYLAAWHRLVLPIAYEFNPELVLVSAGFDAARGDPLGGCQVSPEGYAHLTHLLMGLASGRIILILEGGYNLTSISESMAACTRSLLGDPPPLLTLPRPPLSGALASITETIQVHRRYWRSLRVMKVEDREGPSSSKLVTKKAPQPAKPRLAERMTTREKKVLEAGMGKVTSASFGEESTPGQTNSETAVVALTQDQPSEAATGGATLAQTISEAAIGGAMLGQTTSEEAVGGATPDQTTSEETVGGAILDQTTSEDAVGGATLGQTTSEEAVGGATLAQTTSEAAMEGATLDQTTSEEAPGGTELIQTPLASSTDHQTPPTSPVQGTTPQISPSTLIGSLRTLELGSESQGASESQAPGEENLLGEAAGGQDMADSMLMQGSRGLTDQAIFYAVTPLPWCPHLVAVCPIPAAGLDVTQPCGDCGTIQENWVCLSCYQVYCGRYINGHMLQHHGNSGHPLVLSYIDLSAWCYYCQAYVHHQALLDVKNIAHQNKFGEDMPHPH
Kind of assay: Inhibition of recombinant human full-length N-terminal GST-tagged HDAC6 (1 to 1215 residues) expressed in baculovirus infected Sf9 insect cells using RHKK(Ac)AMC as substrate preincubated for 5 to 10 mins followed by substrate addition and measured after 2 hrs by fluorescence assay.

The species named for another assay is Homo sapiens. Kind of assay: Selectivity index, ratio of IC50 for inhibition of recombinant human full-length C-terminal FLAG/His-tagged HDAC1 (1 to 482 residues) expressed in baculovirus infected Sf9 insect cells to IC50 for inhibition of recombinant human full-length N-terminal GST-tagged HDAC6 (1 to 1215 residues) expressed in baculovirus infected Sf9 insect cells.

Assay [5] concerns Jurkat. Kind of assay: Cytotoxicity against human Jurkat cells assessed as reduction in cell proliferation at IC50 measured after 48 hrs by Ki-67 staining based fluorescence assay. The class given is functional. The method in brief:
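Ki-67 stained per kit instructions; mean fluorescence intensity by flow cytometry, normalized to untreated cells; at least three independent experiments, ANOVA with Bonferroni post-test.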

For assay [6], the system named is Jurkat. Kind of assay: Induction of apoptosis in human Jurkat cells assessed as viable cells at 0.5 times IC50 measured after 48 hrs by Annexin V-FITC/7AAD staining based flow cytometry (reference value: 85.2%). The class given is functional. Background: A flow cytometer gives signals particle by particle.
Assay [7] can be described thus: Cytotoxicity against human HS5 cells assessed as reduction in cell viability measured after 72 hrs by MTT assay. The class given is ADME, cell-based. The note with it: HS5, 72 h.
For assay [8], the system named is Jurkat. Kind of assay: Cytotoxicity against human Jurkat cells assessed as reduction in cell viability MTT assay. The class given is functional, cell-based. The note with it: time 24-72 hrs, TDE = time-dependent effect. The method in brief: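 Jurkat cells (2 × 10^4/well) in RPMI with 10% FBS and 1% penicillin–streptomycin, exposed 24, 48 and 72 h to compound (0.0032–50 μM); 1% DMSO as negative control. MTT at 0.5 mg/mL final for 3 h, formazan dissolved in 0.1 N HCl/isopropanol. IC50 with 95% confidence intervals from sigmoidal nonlinear regression; mean ± SEM.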

The subject of assay [9] is Jurkat. Kind of assay: Cytotoxicity against human Jurkat cells assessed as reduction in cell viability measured after 24 hrs MTT assay. The class given is functional, cell-based.
In assay [10] the test system is Jurkat. Kind of assay: Cytotoxicity against human Jurkat cells assessed as reduction in cell viability measured after 48 hrs MTT assay. The class given is functional, cell-based.
Assay [11] deals with Jurkat. Kind of assay: Induction of apoptosis in human Jurkat cells assessed as early apoptotic cells at 0.5 times IC50 measured after 48 hrs by Annexin V-FITC/7AAD staining based flow cytometry (reference value: 6.05%). The class given is functional.
Assay [12] relates to Jurkat. Kind of assay: Induction of apoptosis in human Jurkat cells assessed as late apoptotic cells at 0.5 times IC50 measured after 48 hrs by Annexin V-FITC/7AAD staining based flow cytometry (reference value: 6.77%). The class given is functional.
Assay [13] deals with Jurkat. Kind of assay: Induction of apoptosis in human Jurkat cells assessed as necrotic cells at 0.5 times IC50 measured after 48 hrs by Annexin V-FITC/7AAD staining based flow cytometry (reference value: 0.23%). The class given is functional.
Assay [14] relates to NAMALVA. Kind of assay: Induction of apoptosis in human NAMALVA cells assessed as viable cells at 0.5 times IC50 measured after 48 hrs by Annexin V-FITC/7AAD staining based flow cytometry (reference value: 90.4%). The class given is functional.
In assay [15] the test system is NAMALVA. Kind of assay: Induction of apoptosis in human NAMALVA cells assessed as early apoptotic cells at 0.5 times IC50 measured after 48 hrs by Annexin V-FITC/7AAD staining based flow cytometry (reference value: 5.07%). The class given is functional.
The test system of assay [16] is NAMALVA. Kind of assay: Induction of apoptosis in human NAMALVA cells assessed as late apoptotic cells at 0.5 times IC50 measured after 48 hrs by Annexin V-FITC/7AAD staining based flow cytometry (reference value: 3.52%). The class given is functional.
Assay [17] concerns NAMALVA. Kind of assay: Induction of apoptosis in human NAMALVA cells assessed as necrotic cells at 0.5 times IC50 measured after 48 hrs by Annexin V-FITC/7AAD staining based flow cytometry (reference value: 1.05%). The class given is functional.
Assay [18] addresses T3, Protein deacetylase HDAC6 (Homo sapiens) (UniProt Q9UBN7).
T3 sequence (whole entry): T2 sequence (Q9UBN7 whole entry)
Kind of assay: Inhibition of HDAC6 in human Jurkat cells assessed as increase in acetylated alpha-tubulin expression at IC50 measured after 48 hrs by Western blot analysis. The class given is cell-based. For orientation: A western blot detects proteins with antibodies after separation by electrophoresis.

For assay [19], the target named is T3, Protein deacetylase HDAC6 (Homo sapiens). Kind of assay: Inhibition of HDAC6 in human NAMALVA cells assessed as increase in acetylated alpha-tubulin expression at IC50 measured after 48 hrs by Western blot analysis. The class given is cell-based.
Assay [20] deals with T1, Histone deacetylase (Homo sapiens). Kind of assay: Inhibition of HDAC in human Jurkat cells assessed as increase in gammaH2AX expression at IC50 measured after 48 hrs by Western blot analysis. The class given is cell-based.
For assay [21] the target is unchanged. Kind of assay: Inhibition of HDAC in human NAMALVA cells assessed as increase in gammaH2AX expression at IC50 measured after 48 hrs by Western blot analysis. The class given is cell-based.
The test system of assay [22] is Jurkat. Kind of assay: Effect on phosphoserine expression in human Jurkat cells at IC50 measured after 48 hrs by Western blot analysis. The class given is functional, cell-based.
For assay [23], the system named is Jurkat. Kind of assay: Effect on phosphotyrosine expression in human Jurkat cells at IC50 measured after 48 hrs by Western blot analysis. The class given is functional, cell-based.
For assay [24], the system named is NAMALVA. Kind of assay: Effect on phosphoserine expression in human NAMALVA cells at IC50 measured after 48 hrs by Western blot analysis. The class given is functional, cell-based.
In assay [25] the test system is NAMALVA. Kind of assay: Effect on phosphotyrosine expression in human NAMALVA cells at IC50 measured after 48 hrs by Western blot analysis. The class given is functional, cell-based.

As for `O=C(Nc1ccc(Cl)cc1)Nc1ccc(C(=O)NO)cc1`, the half-inhibitory concentration (IC50) is greater than 50 µM in the assay on HCT-116; greater than 50 µM with MCF7; 1060 nM with Jurkat [1]; 870 nM in the assay on NAMALVA [2]; 1320 nM at Histone deacetylase 1; 20.7 nM in assay [4]. For the same compound, the inhibition in [3] came out at 92%. In addition, the Ratio IC50 in the assay filed under Homo sapiens is 64.

On to `O=C(CCc1ccc(NC(=O)Nc2ccc(Cl)cc2)cc1)NO`, for which the IC50 in the assay with HCT-116 is 17.9 µM; in the assay with MCF7, greater than 50 µM; in the assay on Jurkat [1] it was 410 nM; in the assay on NAMALVA [2], 370 nM; at Histone deacetylase 1 it was 941 nM; in [4], 105 nM. This compound gave an inhibition in assay [3] of 98%. Further, the Ratio IC50 in the assay listed under Homo sapiens worked out at 9.

In the case of `O=C(/C=C/c1ccc(NC(=O)Nc2ccc(Cl)cc2)cc1)NO`, the result in the assay on Jurkat [5] was Active. The Activity is 88.4% with Jurkat [6]; “Tde” in the assay with Jurkat [8]; 7.92% in the assay with Jurkat [11]; 4.28% in the assay with Jurkat [12]; 0.28% in the assay with Jurkat [13]; 72.5% in the assay with NAMALVA [14]. Further, the Activity in the assay on NAMALVA [15] turned out to be 17.9%; in the assay on NAMALVA [16] it was 8.85%; in the assay with NAMALVA [17], 0.68%. Further, the IC50 in the assay with HCT-116 was 29.9 µM; in the assay on MCF7, greater than 50 µM; in the assay with Jurkat [1] it was 40 nM; in the assay on NAMALVA [2] it was 200 nM; in assay [7] it was 1700 nM; in the assay with Jurkat [9], 2600 nM. Moreover, the IC50 in the assay on Jurkat [10] is 600 nM; in [4], 8.1 nM. In addition, the inhibition result in assay [18], in assay [19], in assay [20] and in [21] was “Active” throughout. For the same compound, the inhibition entry in the assay with Jurkat [22], with Jurkat [23], in the assay with NAMALVA [24] and in the assay on NAMALVA [25] was “inactive” in each case. Besides, in assay [3], the inhibition amounted to 93%.
